PMI act – activators of human phosphomannose isomerase; AID 1214; purified human PMI, coupled resazurin fluorescence, 20 min; active compounds read high; 1 = vehicle control, 0 substrate-free wells; 190,000 tested, 0.005% active; activation factor at 20 µM; P34949;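 active = activation factor of 2 or more at 20 µM, relative to plate controls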
Target sequence (P34949 whole entry, looked up): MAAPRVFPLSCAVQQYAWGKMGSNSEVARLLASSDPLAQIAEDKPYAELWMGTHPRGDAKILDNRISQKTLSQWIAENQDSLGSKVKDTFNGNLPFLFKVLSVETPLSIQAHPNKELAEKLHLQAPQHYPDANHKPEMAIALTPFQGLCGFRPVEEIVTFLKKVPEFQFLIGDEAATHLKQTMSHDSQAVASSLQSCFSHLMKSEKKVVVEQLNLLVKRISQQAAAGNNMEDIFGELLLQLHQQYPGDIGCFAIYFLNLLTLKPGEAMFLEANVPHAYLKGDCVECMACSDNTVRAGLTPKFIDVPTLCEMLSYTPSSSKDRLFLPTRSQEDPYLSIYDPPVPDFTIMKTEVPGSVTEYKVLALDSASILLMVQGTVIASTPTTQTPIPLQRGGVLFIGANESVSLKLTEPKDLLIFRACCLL
Rad51 HR inh – blocks human Rad51 in homologous recombination. inhibition, % at 10 µM. 200,000 tested, 0.085% active. Q06609. hRad51 DNA strand exchange, fluorescence dequenching;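 active = inhibition above 40% at the single screening dose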
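Test system – preformed human Rad51 ssDNA filaments · Reagent – Donor/quencher-labelled 47-bp dsDNA substrate · Incubation – 37 °C 15-min filament assembly, 30-min compound preincubation, 15-min exchange · Signal – FRET fluorescence dequenching, excitation 485 nm, emission 520 nm · Read-out – percent inhibition from fluorescence, normalised to plate control and blank means · Benchmarks – plate control and blank wells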
m-calpain inh – calpain II (pig) inhibition; AID 1236; inhibition, % at 16 µM; 220,000 tested, 0.37% active; purified calpain II, fluorogenic peptide substrate, 30 min;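 active = inhibition above about 50%, limit read from the data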
PMI act satM6P – increases human PMI activity with near-saturating mannose 6-phosphate. coupled PMI enzyme assay, resazurin fluorescence, 20 min; active compounds read high; 1 = untreated enzyme, 0 = substrate-free blank. activation factor at 20 µM. 190,000 tested, 0.34% active. AID 1216;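 active = activation factor of 2 or more at 20 µM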
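Material: human phosphomannose isomerase with PGI, G6PDH, diaphorase coupling enzymes. Quantity: 15 ng/mL PMI. Medium: HEPES pH 7.4 buffer with MgCl2 and Tween-20. Reagent: Near-saturating mannose-6-phosphate, 1.0 mM. Compound: 20 µM single dose. Times: enzyme reaction with compound 20 min at room temperature. Detection: resorufin fluorescence at Ex 544/Em 590 nm.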
L major viab – reduces viability of Leishmania major promastigotes; resazurin fluorescence viability; inhibition, % at 10 µM; 200,000 tested, 9% active; AID 1063; in the data active = inhibition above about 50%;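 also: promastigotes grown with compound for 44 hours at 28 °C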
WT yeast gro inh – growth inhibition of WT yeast, mitochondrial fusion screen; mitochondrial fusion phenotypic screen, WT strain; inhibition, % at 10 µM; 190,000 tested, 2.1% active; in the data active = inhibition above about 58%; tested in S. cerevisiae
Numbers stand for hits; – = inactive; · = no result shown. The list is not random: actives were taken first. Their share in the collection is about 9.8%.

SMILES	PMI act	Rad51 HR inh	m-calpain inh	PMI act satM6P	L major viab	WT yeast gro inh
Cc1ccc(Cn2c(=N)n(CC(=O)c3ccc([N+](=O)[O-])cc3)c3ccccc32)cc1	–	–	–	–	74	–
O=C(/C=C/c1ccc2c(c1)OCO2)NCCSCc1c(Cl)cccc1Cl	–	–	–	–	–	–
CC1CC(=O)N(c2ccc(NCc3ccccc3Cl)c([N+](=O)[O-])c2)C1=O (stereo not drawn)	–	–	–	–	68.0	–
CCOC(=O)c1c(C)nc2sc(C(=O)Nc3ccccc3)c(N)c2c1-c1ccc(OC)cc1	–	–	–	–	97	–
CC(Sc1nc2cc(Cl)ccc2s1)C(=O)Nc1cccc(S(=O)(=O)N2CCOCC2)c1 (stereo not drawn)	–	–	–	–	61.7	–
COc1cccc(C2CC(c3cccc(Br)c3)n3nc(N)nc3N2)c1 (stereo not drawn)	–	–	–	–	75	–
Clc1cccc(Cl)c1Cn1c(-c2cccnc2Cl)nc2ccccc21	–	–	–	–	76	–
Cc1cc(NC2CCCCC2)nc(NCc2ccccc2)n1	–	·	–	–	97	–
CCC1=NN(S(=O)(=O)c2ccc(C)cc2)C(O)(C(F)(F)F)C1 (stereo not drawn)	–	–	–	–	–	–
Oc1ccc(/C=C/c2nc(-c3ccccc3O)n(-c3ccccc3)n2)cc1	–	–	–	–	–	78.8
CCc1ccc(Nc2nc(N)nc(CSc3nc4ccccc4s3)n2)cc1	–	–	–	–	–	72
Cc1ccc(Oc2ccc(-c3nnc(-c4ccccc4)o3)cc2[N+](=O)[O-])cc1C	–	–	–	–	60	–
CCN1CCCC1CNC(=O)c1ccc(Sc2ccccc2Cl)c([N+](=O)[O-])c1 (stereo not drawn)	–	–	–	–	100	–
Cc1ccc(-n2cc(CN3CCNC(=O)CC3)c(-c3cccc(C)c3)n2)cc1	–	–	–	–	–	–
CCCCNC(=S)NC(C)(C)CO	–	–	–	–	–	–
c1ccc2cc(CSCc3nc4ccccc4[nH]3)ccc2c1	–	·	–	–	–	74.4
N=c1c2c(n(Cc3ccc(Cl)cc3)c3c1CCC3)CCC2	–	–	–	–	99.5	62.3
C=C(C)C1CC=C(C)/C(=N/Nc2ccccc2[N+](=O)[O-])C1 (stereo not drawn)	–	·	–	–	–	–
Cc1nnc(SCc2nc(N)nc(Nc3ccccc3)n2)s1	–	–	–	–	–	–
Cc1ccccc1OCCC(=O)NCCc1ccc(S(N)(=O)=O)cc1	–	·	–	–	–	–
CCn1ccc(C(=O)Nc2cccc(Cl)c2)n1	–	–	–	–	–	–
O=C(O)C1CCC(=O)N1C1CCCC1 (stereo not drawn)	–	–	–	–	–	–
Cc1cccc(N2CN(Cc3ccco3)CNC2=S)c1C	–	–	–	–	–	–
CC(C)S(=O)(=O)N1CCN(c2ccnc3cc(Cl)ccc23)CC1	·	–	–	·	·	·
CC(C)Cn1c(N)c(C(=O)COC(=O)c2cc(-c3ccccc3)nc3ccccc23)c(=O)n(C)c1=O	–	–	–	–	100	–
SMILES	PMI act	Rad51 HR inh	m-calpain inh	PMI act satM6P	L major viab	WT yeast gro inh
C=C(C)COc1ccc(-c2[nH]ncc2-c2ccc(Br)cc2)c(O)c1	–	·	–	–	–	94.7
Cc1cccc(OCC(=O)N2CCC(N3CCOCC3)CC2)c1	–	–	–	–	92	–
Cc1ccc(NC(=O)CCSc2nnc(C)s2)cc1	–	–	–	–	–	–
CC(C)N1CCN(Cc2nc3ccccc3s2)CC1CCO (stereo not drawn)	·	–	–	·	–	–
O=S(Cc1ccc(Br)cc1)Cc1nnc(SCc2ccc(Br)cc2)n1-c1ccccc1 (stereo not drawn)	–	·	–	–	–	82.1
Cc1ccc(S(=O)(=O)NCC(=O)N(c2ccccc2)C(C(=O)NCc2ccccc2)c2ccco2)cc1 (stereo not drawn)	–	·	–	–	–	–
COc1cccc(-c2nc(COc3ccc(Cl)cc3Cl)no2)c1	·	–	–	·	·	·
CC(=O)N1CCc2ccccc2C1CC(=O)O (stereo not drawn)	–	–	–	–	–	–
O=C(CCN1C(=O)c2cccc3cccc(c23)C1=O)Nc1ccccc1	–	–	–	–	–	–
COc1ccccc1-c1cc(C(=O)N/N=C/c2cccs2)c2ccccc2n1	–	·	–	–	51	–
Cc1cccc(NC(=S)N(CCN(C)C)Cc2cc3cccc(C)c3[nH]c2=O)c1	–	–	–	–	95	–
O=C(CCl)Nc1cn(-c2ccccc2)nc1-c1ccccc1	–	–	–	–	98.8	–
CCOC(=O)N1CCN(CC(O)COCc2ccc(OC)c(OC)c2)CC1 (stereo not drawn)	–	–	–	–	–	–
O=C(Nc1ccc(S(=O)(=O)N2CCCC2)cc1)C1CCCN1C(=O)c1cccs1 (stereo not drawn)	–	–	–	–	–	–
COc1ccc(C(=O)NNc2ccccc2)cc1	–	·	–	2.4	92.0	–
CN1/C(=C/C(=S)NC(=O)C2(C)CC2(Cl)Cl)C(C)(C)c2ccccc21 (stereo not drawn)	–	–	–	–	51.4	–
COc1cccc2c(SCC(=O)N/N=C/c3ccc(O)cc3O)cc(C)nc12	–	·	–	–	–	–
N=c1n(CCN2CCCCC2)c2ccccc2n1CC(O)c1ccc(Cl)c(Cl)c1 (stereo not drawn)	–	–	–	–	100	–
COc1cccc(CC2(CO)CCCN(Cc3cn[nH]c3-c3ccccc3)C2)c1 (stereo not drawn)	–	·	–	–	–	–
CC(C)N(CCc1ccncc1)C(=S)Nc1ccc(F)c(Cl)c1	–	·	–	–	–	–
COC(=O)c1ccc(NC(=S)NC2c3ccccc3CC2O)cc1 (stereo not drawn)	–	–	–	–	–	–
CC(=O)Nc1ccc(C(=O)CSc2cc(C)c3cccc(C)c3n2)cc1	–	–	–	–	51	–
CCOc1ccc(CCNC(=O)CCS(=O)(=O)c2ccc(OC)cc2)cc1OCC	–	–	–	–	–	–
Cc1ccc(S(=O)(=O)N2CCC(C)CC2)c([N+](=O)[O-])c1	–	–	–	–	–	–
COC(=O)COc1ccccc1/C=C1/NC(=O)NC1=O	–	–	–	–	53	–
COc1ccccc1-c1cc(C(=O)N2CCc3ccccc3C2)c2ccccc2n1	–	·	–	–	100	–
COc1ccc(/C=C2\CCCC3C2=NN(C(=O)COC(=O)CNC(=O)c2ccccc2)C3c2ccc(OC)cc2)cc1 (stereo not drawn)	–	–	–	–	–	–
O=c1cc(-c2ccccc2Cl)oc2ccc([N+](=O)[O-])c(O)c12	–	60	–	–	–	64
O=c1[nH]c(CN2CCCCC2)nc2ccccc12	–	–	–	–	–	–
O=C(O)/C=C/C(=O)NCCC(c1ccccc1)c1ccccc1	·	–	–	·	·	·
